# In ChEMBL document CHEMBL1156979, “The impact of polyether chain length on the iron clearing efficiency and physiochemical properties of desferrithiocin analogues” (J Med Chem, 2010):
# Activity calls are given as the source filed them. No cut-off for these calls is given here.
# Key:
# [1] = test system: Rattus norvegicus; assay: Iron-clearing efficiency in non-iron-overloaded and bile duct-cannulated Sprague-Dawley rat assessed as reduction of pancreatic iron content at 384 umol/kg, po qd for 10 days administered as monosodium salt; assay type: functional, organism-based
# In short: (§1)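 Male Sprague-Dawley rats (300–350 g) were fasted overnight and dosed orally once daily for 10 d. Dosing was 384 μmol/kg/d in gelatin capsules (n = 5) or by gavage as monosodium salt (n = 10), or 192 (n = 6) or 384 μmol/kg/d (n = 5) in capsules. Rats were fed ~3 h post-dose. Age-matched untreated controls (n = 12). Kidney, liver, heart and pancreas were taken on day 11, wet-ashed (120 °C, then H2O2), and iron was measured by flame absorption spectroscopy.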
# [2] = test system: Rattus norvegicus; assay: Iron-clearing efficiency in non-iron-overloaded and bile duct-cannulated Sprague-Dawley rat assessed as reduction of liver iron stores at 384 umol/kg, po qd for 10 days
# [3] = Ratio of iron-clearing efficiency in iron-overloaded Cebus apella at 75 umol/kg, po to iron-clearing efficiency in non-iron-overloaded and bile duct-cannulated Sprague-Dawley rat at 300 umol/kg, po after 48 hrs; assay type: functional, organism-based
# In short: (§2)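 Iron-overloaded Cebus apella (3.5–4 kg; iv iron dextran to about 500 mg Fe/kg, ≥60 days before use) dosed orally at 75 μmol/kg, by gavage as monosodium salt (1 equiv NaOH in distilled water) or in capsules. Feces and urine collected every 24 h from 4 days pre-drug to 5 days post-drug; iron by flame absorption spectroscopy. ICE = 2-day post-drug iron minus 4-day baseline average, divided by theoretical output (2:1 ligand:iron); percent. Performance ratio = mean primate ICE/rodent ICE.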
# [4] = test system: Rattus norvegicus; assay: Iron-clearing efficiency in non-iron-overloaded and bile duct-cannulated Sprague-Dawley rat assessed as time required to maximum bile iron excretion at 300 umol/kg, po after 12 to 15 hrs; assay type: functional, organism-based
# In short: (§3)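 Non-iron-overloaded male Sprague-Dawley rats (400–450 g), bile duct-cannulated, given a single oral dose of 300 μmol/kg, either by gavage as monosodium salt or in capsules. Bile was collected at 3 h intervals for up to 48 h and urine every 24 h. Iron was measured by flame absorption spectroscopy. ICE = 24-h iron excretion of treated rats minus controls, divided by theoretical output (2:1 ligand:iron); percent. Mean ± SEM; one-tailed t-test.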
# [5] = test system: Rattus norvegicus; assay: Iron-clearing efficiency in non-iron-overloaded and bile duct-cannulated Sprague-Dawley rat assessed as reduction of pancreatic iron content at 384 umol/kg, po qd for 10 days administered as gelatin capsules; assay type: functional, organism-based; in short: as §1
# [6] = test system: Rattus norvegicus; assay: Iron-clearing efficiency in non-iron-overloaded and bile duct-cannulated Sprague-Dawley rat assessed as bile iron excretion at 300 umol/kg, po up to 48 hrs; assay type: functional, organism-based; in short: as §3
# [7] = test system: Sapajus apella; assay: Iron-clearing efficiency in iron-overloaded Cebus apella assessed as reduction of liver iron stores at 384 umol/kg, po qd for 28 days; assay type: functional, organism-based
# [8] = test system: Rattus norvegicus; assay: Iron-clearing efficiency in non-iron-overloaded and bile duct-cannulated Sprague-Dawley rat assessed as time required to maximum bile iron excretion at 300 umol/kg, po; assay type: functional; in short: as §3
# [9] = test system: Sapajus apella; assay: Iron-clearing efficiency in iron-overloaded Cebus apella assessed as urine iron excretion at 150 umol/kg, po measured daily once for 5 days by lame absorption spectroscopy relative to control; assay type: functional
# [10] = test system: Rattus norvegicus; assay: Iron-clearing efficiency in non-iron-overloaded and bile duct-cannulated Sprague-Dawley rat assessed as bile iron excretion at 300 umol/kg, po up to 12 hrs; assay type: functional, organism-based; in short: as §3
# [11] = test system: Sapajus apella; assay: Iron-clearing efficiency in iron-overloaded Cebus apella assessed as feces iron excretion at 150 umol/kg, po measured daily once for 5 days by lame absorption spectroscopy relative to control; assay type: functional
# [12] = test system: Sapajus apella; assay: Iron-clearing efficiency in iron-overloaded Cebus apella at 150 umol/kg, po measured daily once for 2 days by flame absorption spectroscopy relative to control; assay type: functional
# [13] = test system: Rattus norvegicus; assay: Iron-clearing efficiency in non-iron-overloaded and bile duct-cannulated Sprague-Dawley rat assessed as reduction of renal iron content at 384 umol/kg, po qd for 10 days administered as gelatin capsules relative to control; assay type: functional; set-up: scale not given: the % may be the effect or the level left
# [14] = test system: Rattus norvegicus; assay: Iron-clearing efficiency in non-iron-overloaded and bile duct-cannulated Sprague-Dawley rat at 300 umol/kg, po after 48 hrs relative to control; assay type: functional; in short: as §3
# [15] = test system: Rattus norvegicus; assay: Iron-clearing efficiency in non-iron-overloaded and bile duct-cannulated Sprague-Dawley rat assessed as reduction of liver iron content at 384 umol/kg, po qd for 10 days administered as monosodium salt relative to control; assay type: functional; set-up: scale not given: the % may be the effect or the level left
# [16] = test system: Rattus norvegicus; assay: Toxicity in Sprague-Dawley rat assessed as histopathological examination at 384 umol/kg, po qd for 10 days measured after 24 hrs last post dose; assay type: organism-based; settings: in vivo
# In short: (§4)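 Male Sprague-Dawley rats (300–350 g), fasted overnight, were dosed orally once daily for 10 d. Dosing was 384 μmol/kg/d (capsules or by gavage as monosodium salt) or 192 μmol/kg/d (capsules). Age-matched untreated controls. Rats were euthanized 24 h after the last dose (day 11), and extensive tissues were examined histopathologically.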
# [17] = test system: Rattus norvegicus; assay: Toxicity in Sprague-Dawley rat assessed as histopathological examination at 384 umol/kg, po qd for 10 days; settings: in vivo, 240 h
# [18] = test system: Rattus norvegicus; assay: Iron-clearing efficiency in non-iron-overloaded and bile duct-cannulated Sprague-Dawley rat assessed as reduction of liver iron content at 384 umol/kg, po qd for 10 days administered as gelatin capsules relative to control; assay type: functional; set-up: scale not given: the % may be the effect or the level left
# [19] = test system: Rattus norvegicus; assay: Iron-clearing efficiency in non-iron-overloaded and bile duct-cannulated Sprague-Dawley rat assessed as bile iron excretion at 300 umol/kg, po after 48 hrs relative to control; assay type: functional
# In short: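 Male Sprague-Dawley rats (400–450 g), non-iron-overloaded and bile duct-cannulated, were dosed orally at 300 μmol/kg, either by gavage as the monosodium salt (1 equiv NaOH added to the free acid in distilled water) or in capsules. Bile was collected at 3 h intervals for up to 48 h and urine at 24 h intervals. Iron efficiency was calculated as treated minus control iron excretion, divided by the theoretical output for a 2:1 ligand:iron complex, expressed as %; values are mean ± SEM.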
# [20] = test system: Rattus norvegicus; assay: Iron-clearing efficiency in non-iron-overloaded and bile duct-cannulated Sprague-Dawley rat assessed as reduction of cardiac iron content at 384 umol/kg, po qd for 10 days administered as gelatin capsules relative to control; assay type: functional, Heart; set-up: scale not given: the % may be the effect or the level left
# [21] = test system: Rattus norvegicus; assay: Iron-clearing efficiency in non-iron-overloaded and bile duct-cannulated Sprague-Dawley rat assessed as reduction of renal iron content at 384 umol/kg, po qd for 10 days administered as monosodium salt relative to control; assay type: functional; set-up: scale not given: the % may be the effect or the level left
# [22] = test system: Rattus norvegicus; assay: Iron-clearing efficiency in non-iron-overloaded and bile duct-cannulated Sprague-Dawley rat assessed as reduction of cardiac iron content at 384 umol/kg, po qd for 10 days administered as monosodium salt relative to control; assay type: functional, Heart; set-up: scale not given: the % may be the effect or the level left
# [23] = test system: Rattus norvegicus; assay: Iron-clearing efficiency in non-iron-overloaded and bile duct-cannulated Sprague-Dawley rat assessed as urine iron excretion at 300 umol/kg, po after 48 hrs relative to control; assay type: functional
# [24] = test system: Sapajus apella; assay: Iron-clearing efficiency in iron-overloaded Cebus apella at 75 umol/kg, po measured daily once for 2 days by flame absorption spectroscopy relative to control; assay type: functional; in short: as §2
# [25] = test system: Rattus norvegicus; assay: Iron-clearing efficiency in non-iron-overloaded and bile duct-cannulated Sprague-Dawley rat assessed as reduction of liver iron content at 192 umol/kg, po qd for 10 days relative to control; assay type: functional; set-up: scale not given: the % may be the effect or the level left; in short: as §1
# [26] = test system: Rattus norvegicus; assay: Toxicity in Sprague-Dawley rat assessed as mild to moderate vacuolar degeneration of proximal tubular epithelial cells at 384 umol/kg, po qd for 10 days; assay type: organism-based, Epithelial cell; settings: in vivo, 240 h; in short: as §4
# [27] = test system: Rattus norvegicus; assay: Iron-clearing efficiency in non-iron-overloaded and bile duct-cannulated Sprague-Dawley rat assessed as reduction of pancreatic iron content at 384 umol/kg, po qd for 10 days relative to control; assay type: functional, organism-based; in short: as §1
# [28] = test system: Rattus norvegicus; assay: Iron-clearing efficiency in non-iron-overloaded and bile duct-cannulated Sprague-Dawley rat assessed as reduction of renal iron content at 384 umol/kg, po qd for 10 days relative to control; assay type: functional; set-up: scale not given: the % may be the effect or the level left; in short: as §1
# [29] = test system: Sapajus apella; assay: Iron-clearing efficiency in iron-overloaded Cebus apella assessed as urine iron excretion at 75 umol/kg, po measured daily once for 5 days by lame absorption spectroscopy relative to control; assay type: functional
# [30] = test system: Rattus norvegicus; assay: Iron-clearing efficiency in non-iron-overloaded and bile duct-cannulated Sprague-Dawley rat assessed as reduction of liver iron content at 384 umol/kg, po qd for 10 days relative to control; assay type: functional; set-up: scale not given: the % may be the effect or the level left; in short: as §1
# [31] = test system: Rattus norvegicus; assay: Iron-clearing efficiency in non-iron-overloaded and bile duct-cannulated Sprague-Dawley rat assessed as reduction of cardiac iron content at 192 umol/kg, po qd for 10 days relative to control; assay type: functional, organism-based; settings: Heart; in short: as §1
# [32] = test system: Rattus norvegicus; assay: Iron-clearing efficiency in non-iron-overloaded and bile duct-cannulated Sprague-Dawley rat assessed as reduction of renal iron content at 192 umol/kg, po qd for 10 days relative to control; assay type: functional; set-up: scale not given: the % may be the effect or the level left; in short: as §1
# [33] = Octanol-water partition coefficient, log P in Tris buffer at pH 7.4 by shake flask method; assay type: physicochemical
# In short: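 Octanol/water partition was measured at pH 7.4 (Tris buffer) by the shake-flask direct method. The fraction of drug in octanol is expressed as log P_app.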
# [34] = test system: Rattus norvegicus; assay: Renal toxicity in Sprague-Dawley rat at 384 umol/kg, po qd for 10 days; assay type: organism-based; settings: in vivo, 240 h; in short: as §4
# [35] = test system: Rattus norvegicus; assay: Iron-clearing efficiency in non-iron-overloaded and bile duct-cannulated Sprague-Dawley rat assessed as reduction of pancreatic iron content at 192 umol/kg, po qd for 10 days relative to control; assay type: functional, organism-based; in short: as §1
# [36] = test system: Rattus norvegicus; assay: Iron-clearing efficiency in non-iron-overloaded and bile duct-cannulated Sprague-Dawley rat assessed as reduction of cardiac iron content at 384 umol/kg, po qd for 10 days relative to control; assay type: functional, organism-based; settings: Heart; in short: as §1
# [37] = test system: Rattus norvegicus; assay: Toxicity in Sprague-Dawley rat assessed as histopathological examination at 192 umol/kg, po qd for 10 days; assay type: organism-based; settings: in vivo, 240 h; in short: as §4
# [38] = test system: Sapajus apella; assay: Iron-clearing efficiency in iron-overloaded Cebus apella assessed as feces iron excretion at 75 umol/kg, po measured daily once for 5 days by lame absorption spectroscopy relative to control; assay type: functional
smiles,measurement,setting,value
COCCOCCOc1ccc(C2=N[C@@](C)(C(=O)O)CS2)c(O)c1,Activity,[1],Active
same,Activity,[2],Active
same,Ratio,[3],1
same,Activity,[4],inactive
same,Activity,[5],inactive
same,Activity,[6],Active
same,Activity,[7],Active
COCCOCCOCCOc1ccc(C2=N[C@@](C)(C(=O)O)CS2)c(O)c1,Time,[8],3 h
same,Activity,[9],4%
same,Activity,[10],Active
same,Activity,[11],96%
same,Activity,[12],25.4%
COCCOCCOc1ccc(C2=N[C@@](C)(C(=O)O)CS2)c(O)c1 [SP-420],Activity,[13],7.4%
same,Activity,[14],26.7%
same,Activity,[15],>35%
same,Activity,[16],Non-toxic
same,Activity,[17],Toxic
same,Activity,[18],>35%
same,Activity,[19],97%
same,Activity,[20],6.9%
same,Activity,[21],24.8%
same,Activity,[22],9.9%
same,Activity,[23],3%
CCOC(=O)[C@@]1(C)CSC(c2ccc(OCCOCCOC)cc2O)=N1,Activity,[24],8.8%
same,Activity,[25],27%
same,Activity,[26],Toxic
same,Activity,[27],inactive
same,Activity,[28],32.1%
same,Activity,[29],2%
same,Activity,[14],25.9%
same,Ratio,[3],0.3
same,Activity,[30],59.1%
same,Activity,[31],inactive
same,Activity,[32],12.6%
same,logD,[33],3
same,Activity,[34],Toxic
same,Activity,[35],inactive
same,Activity,[36],inactive
same,Activity,[4],inactive
same,Activity,[37],Non-toxic
same,Activity,[6],Active
same,Activity,[38],98%
same,Activity,[23],1%
